High-throughput results deposited in PubChem BioAssay by Johns Hopkins Ion Channel Center.
The list is not random: actives were taken first. Their share in the collection is about 2.3%.
TRPC6 activator = mouse TRPC6 channel activation | 310,000 tested, 0.13% active | B-score at 10 µM | HEK293-TRPC6 membrane potential dye fluorescence; active compounds read high | AID 2550;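 active means B-score of the integrated fluorescence ratio above library mean plus 3 SD, and starting fluorescence ratio within library mean plus 5 SD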;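 further: higher score means more depolarization so channel activation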
TRPC4 block = TRPC4 (mouse) channel inhibition; 300,000 tested, 0.39% active; HEK293 TRPC4beta/mu-opioid, DAMGO-evoked Fluo4 calcium flux; active compounds read low; B-score at 10 µM; Q9QUQ5;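 active means B-score over 3 SD under the library average, no early fluorescence shift, positive overall ratio signal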
Target sequence (Q9QUQ5 whole entry, looked up): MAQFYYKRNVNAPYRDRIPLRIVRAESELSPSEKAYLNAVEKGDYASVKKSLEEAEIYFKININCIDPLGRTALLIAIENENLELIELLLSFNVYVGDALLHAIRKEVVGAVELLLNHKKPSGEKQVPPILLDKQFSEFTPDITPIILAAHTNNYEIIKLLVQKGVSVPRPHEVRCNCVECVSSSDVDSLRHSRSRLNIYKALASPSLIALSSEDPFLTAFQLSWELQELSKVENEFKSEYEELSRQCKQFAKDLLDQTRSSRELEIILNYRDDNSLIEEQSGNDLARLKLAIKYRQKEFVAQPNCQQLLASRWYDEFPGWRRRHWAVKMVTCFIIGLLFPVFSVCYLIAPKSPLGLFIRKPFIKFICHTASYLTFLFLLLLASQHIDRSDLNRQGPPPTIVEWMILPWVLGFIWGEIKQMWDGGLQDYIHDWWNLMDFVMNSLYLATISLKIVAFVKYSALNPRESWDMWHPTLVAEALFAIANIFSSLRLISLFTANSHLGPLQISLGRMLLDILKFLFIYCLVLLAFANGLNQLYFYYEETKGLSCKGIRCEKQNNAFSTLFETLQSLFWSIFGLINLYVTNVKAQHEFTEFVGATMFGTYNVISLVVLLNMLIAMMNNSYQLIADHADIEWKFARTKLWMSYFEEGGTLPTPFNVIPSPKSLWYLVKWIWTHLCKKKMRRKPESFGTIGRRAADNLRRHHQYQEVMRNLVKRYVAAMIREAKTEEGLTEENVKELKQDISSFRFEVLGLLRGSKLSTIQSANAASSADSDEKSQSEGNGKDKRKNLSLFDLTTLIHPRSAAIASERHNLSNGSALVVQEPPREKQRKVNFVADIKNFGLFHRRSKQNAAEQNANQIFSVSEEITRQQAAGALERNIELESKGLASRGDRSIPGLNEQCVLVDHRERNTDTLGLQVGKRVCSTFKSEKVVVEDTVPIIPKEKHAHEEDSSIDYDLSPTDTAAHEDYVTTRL
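Assay system: HEK293 cells with stable TRPC4beta plus mu-opioid receptor expression; Probe or stimulus: DAMGO in two steps, submaximal then maximal; Dosing: single-point compound dosing; Measured by: Fluo4 calcium-dye fluorescence, kinetic read; Read-out basis: B score from integrated Fluo4 fluorescence ratio.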
TRPC4 act = opens the mouse TRPC4 cation channel; HEK293 TRPC4beta/mu-opioid, Fluo4 calcium fluorescence; active compounds read high; AID 2237; 310,000 tested, 0.49% active; B-score at 10 µM;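 active means B-score above 5 SD of library B-scores, and initial fluorescence ratio not above library mean plus 5 SD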;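 further: positive B-score marks a calcium rise read as TRPC4 activation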
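Assay system: HEK293 stable line with TRPC4beta plus mu-opioid receptor; schedule: 45 min room-temperature Fluo4 loading, 110 s read; technique: kinetic Fluo4 calcium fluorescence; evaluation: integrated baseline-normalised fluorescence ratio, converted to per-well B score; controls: buffer (low) and maximal DAMGO (high)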
TRPC4 PAM = allosterically enhances the mouse TRPC4 cation channel; HEK293 TRPC4beta/mu-opioid, DAMGO EC20, Fluo-4 Ca2+ flux; active compounds read high; Q9QUQ5; 310,000 tested, 0.42% active; AID 2227; B-score at 10 µM;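 active means B-score of calcium response area above 5 SD of library B-scores, with initial fluorescence ratio within 5 SD of library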;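 further: B-score of integrated fluorescence ratio over time as area under calcium response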
TRPC6 inh = inhibitors of mouse TRPC6 channel; 310,000 tested, 1.1% active; AID 2553; B-score at 10 µM; Q61143; HEK293-TRPC6, membrane potential dye, ACh-evoked depolarization; active compounds read low;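 active means B-score under library mean minus 3 SD, initial fluorescence not abnormally high, positive integrated signal ratio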;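 further: B-score derived from integrated fluorescence ratio over the kinetic read; more negative B-score means stronger inhibition of depolarization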
TRPC4 sel inh 2 = second selectivity test of TRPC6 inhibitors: effect on mouse TRPC4; inhibition, % at 10 µM; 920 tested, 42% active; HEK293 TRPC4/MOR, membrane potential dye fluorescence; channel activated by saturating DAMGO dose; shares compounds with TRPC6 inh;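 active means compounds whose fluorescence signal differed from control wells by over 3 SD, either direction, in both duplicate plates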
TRPC4 spec = selectivity of TRPC6 inhibitors: effect on mouse TRPC4 | shares compounds with TRPC6 inh | HEK293 TRPC4/mu-opioid, membrane potential fluorescence | activity change, negative = inhibition, % at 10 µM | 920 tested, 61% active | AID 2777;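 active means rise or fall in signal beyond 3 SD of buffer-only wells in both replicate plates, either sign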;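 further: integrated kinetic ratio of fluorescence range over baseline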
HEK293 MPD ctr 2-1 = second counter-screen for TRPC6 inhibitors: parental HEK293 cells | shares compounds with TRPC6 inh | signal change vs control, % at 10 µM | 920 tested, 31% active | parental HEK293 membrane potential dye fluorescence; maximal acetylcholine challenge after compound addition | AID 2779;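 active means membrane potential signal moving either way by over 3 SD of the maximum-effect control, in both duplicate plates, meaning non-specific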
HEK293 MPD ctr-1 = parental HEK293 nonspecific activity of TRPC6 inhibitors. parental HEK293 membrane potential dye fluorescence. shares compounds with TRPC6 inh. membrane potential signal change, % at 10 µM. 920 tested, 60% active. AID 2780;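 active means membrane potential signal shifting up or down by more than 3 SD of buffer-only wells, on both duplicate plates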
HEK293 MPD ctr-2 = checks TRPC6 modulator effects in parental HEK293 cells | shares compounds with TRPC6 inh | membrane potential dye fluorescence | membrane potential signal change, % at 10 µM | 2,400 tested, 51% active | AID 488924;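 active means membrane potential signal moves up or down beyond 5 SD from buffer-only wells, on both duplicate plates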
HEK293 MPD ctr 2-2 = second check of TRPC6 modulator effects in parental HEK293 cells; shares compounds with TRPC6 inh; membrane potential dye fluorescence; after compound, maximal acetylcholine stimulation; inhibition, % at 10 µM; 2,400 tested, 14% active; AID 488926;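 active means membrane potential signal drops by more than 5 SD from the mean control signal, in both duplicate plates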;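 further: plate controls were acetylcholine ECmax control wells for no effect and buffer only wells for full effect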
TRPC4 ctr mod = selectivity of TRPC6 modulators against mouse TRPC4; shares compounds with TRPC6 inh; HEK293 TRPC4/mu-opioid, membrane potential fluorescence; percent change from control (negative = decrease, positive = increase), % at 10 µM; 2,400 tested, 69% active; AID 488927;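 active means membrane potential signal moved up or down beyond 5 SD of buffer control wells, in both duplicate plates, actives on both sides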;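 further: plate controls were assay buffer wells for no effect and DAMGO maximal-effect wells for full effect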
TRPC4 ctr inh 2 = second check of whether TRPC6 modulators also affect mouse TRPC4 | shares compounds with TRPC6 inh | inhibition, % at 10 µM | HEK293 TRPC4/mu-opioid, membrane potential dye fluorescence; stimulated with maximal-effect DAMGO | 2,400 tested, 55% active;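 active means drop in membrane potential signal beyond 5 SD of the control wells in both duplicate plates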;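 further: TRPC4 counter screen for TRPC6 hits run under conditions tuned for TRPC6 not TRPC4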
TRPC6 block conf = confirmation of mouse TRPC6 inhibitors. inhibition, % at 10 µM. shares compounds with TRPC6 inh. HEK293-TRPC6, membrane potential dye, ACh-evoked depolarization. 3,300 tested, 43% active. AID 488960;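 active means fluorescence ratio falls more than 5 SD below the full-stimulation control mean, in both duplicate runs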;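 further: integrated fluorescence ratio of peak minus minimum over baseline after agonist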
TRPC6 act confirm = confirmation of mouse TRPC6 activators; shares compounds with TRPC6 inh; HEK293-TRPC6 membrane potential dye fluorescence, FDSS; activation, % at 10 µM; 2,800 tested, 11% active; AID 488961;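 active means ratio signal rise beyond 5 SD above unstimulated control wells' mean, seen in both duplicate runs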;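 further: plate controls were buffer EC0 wells for no effect and acetylcholine ECmax response for full effect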
Active calls of the source: *; i = inactive; · = no result given.

SMILES	TRPC6 activator	TRPC4 block	TRPC4 act	TRPC4 PAM	TRPC6 inh	HEK293 MPD ctr-2	HEK293 MPD ctr 2-2	TRPC4 ctr mod	TRPC4 ctr inh 2	TRPC6 block conf	TRPC6 act confirm	others
CC1CCC(C(=O)NC(C(=O)NCCCN2CCOCC2)C(C)C)CC1 (stereo unspecified)	i	i	i	i	i	·	·	·	·	·	·
COc1ccc(C(=O)N/C(=C/c2cccnc2)C(=O)N2CCOCC2)cc1OC	i	i	i	i	i	·	·	·	·	·	·
Cc1ccc(S(=O)(=O)N2CCC(=O)N(CCOC(=O)Nc3cc(C)cc(C)c3)CC2)cc1	14.3*	i	i	i	-8.28*	i	i	12.5%*	i	90.0%*	141.5%*
CC(NC(=O)C1CCN(S(=O)(=O)N2CCC3(CC2)OCCO3)CC1)c1ccccc1 (stereo unspecified)	i	i	i	i	i	·	·	·	·	·	·
c1ccc(COc2cccc(CNCc3ccccn3)c2)cc1	i	i	i	i	i	·	·	·	·	·	·
COC(C#CCCN(C)C)(c1ccccc1)c1ccccc1	i	i	i	i	-6.48*	i	89.0%*	14.0%*	34.0%*	79.0%*	·
O=C(OCc1csc(-c2ccccc2)n1)c1ccc(O)cc1	i	i	i	i	-10.2*	·	·	·	·	72.5%*	·	TRPC4 sel inh 2=i;TRPC4 spec=-9.2%*;HEK293 MPD ctr 2-1=i;HEK293 MPD ctr-1=i
CN(Cc1cccc(Cl)c1)C(=O)C1CCN(C(=O)Nc2ccccc2)CC1	i	i	i	i	i	·	·	·	·	·	·
CCc1ccc2oc(-c3ccc(OC)cc3)cc(=Nc3c(C)n(C)n(-c4ccccc4)c3=O)c2c1	i	i	i	i	-7.84*	·	·	·	·	i	i	TRPC4 sel inh 2=i;TRPC4 spec=-13.0%*;HEK293 MPD ctr 2-1=i;HEK293 MPD ctr-1=-245.5%*
CN1CCN(c2ccc(Cl)cc2NC(=O)c2ccc(=O)n(C)n2)CC1	i	i	i	i	-9.02*	-340.0%*	67.5%*	-59.0%*	54.0%*	52.0%*	i
CC1CCCCN1S(=O)(=O)c1csc(C(N)=O)c1 (stereo unspecified)	i	i	i	i	i	·	·	·	·	·	·
CC(=O)c1ccccc1Oc1cc(NN2CCCCC2)c([N+](=O)[O-])cc1[N+](=O)[O-]	i	i	i	i	-5.98*	i	i	i	31.5%*	i	i
CN(C)CCNc1nc(-c2ccco2)c2c(c1C#N)CC(C)(C)OC2	i	i	i	i	-9.7*	-396.0%*	77.5%*	-65.0%*	75.5%*	77.0%*	i
Cn1c(SCc2c(Cl)cccc2Cl)nnc1-c1cccs1	i	i	i	i	-6.56*	274.5%*	i	55.5%*	i	i	·
O=C(NNC(=O)C1CC=CCC1)c1ccccc1O (stereo unspecified)	i	i	i	i	i	·	·	·	·	·	·
O=C(CN1CCOCC1)N1CCc2ccccc2C(c2ccccc2)C1 (stereo unspecified)	i	i	i	i	i	·	·	·	·	·	·
COc1ccc(NC(=S)NNc2ccc([N+](=O)[O-])cc2S(=O)(=O)Nc2ccc(C)cc2C)cc1	i	i	i	i	-6.78*	·	·	·	·	i	i	TRPC4 sel inh 2=i;TRPC4 spec=i;HEK293 MPD ctr 2-1=i;HEK293 MPD ctr-1=i
CCOC(=O)c1cnc2ccc(OC)cc2c1NCc1ccccc1	i	i	i	i	i	·	·	·	·	·	·
CCCCOc1ccc(CN(CCO)CCO)cc1[N+](=O)[O-]	i	i	i	i	i	·	·	·	·	·	·
COc1ccccc1CNC(=O)COC(=O)Cc1ccc(F)cc1	i	i	i	i	i	·	·	·	·	·	·
Cc1ccc(C2N(c3ccccc3)C(=S)N3CCCN23)cc1 (stereo unspecified)	i	i	i	i	-7.51*	·	·	·	·	69.8%*	i	TRPC4 sel inh 2=i;TRPC4 spec=i;HEK293 MPD ctr 2-1=i;HEK293 MPD ctr-1=i
CCN1CCN(c2cc(C)c3cc(NC(=O)c4ccc(C)c(C)c4)ccc3n2)CC1	i	i	i	i	i	·	·	·	·	·	·
OC(C#CCN1CCCCC1)(c1ccccc1)c1ccccc1	i	i	i	i	-7.45*	·	·	·	·	81.0%*	i	TRPC4 sel inh 2=i;TRPC4 spec=1.1%*;HEK293 MPD ctr 2-1=-27.5%*;HEK293 MPD ctr-1=2.4%*
Brc1cccc(CN2CCN(c3ncccn3)CC2)c1	i	i	i	i	i	·	·	·	·	·	·
Cc1c(CCCN)c2ccccc2n1Cc1ccccc1	i	i	i	i	-7.33*	·	·	·	·	i	i	TRPC4 sel inh 2=55.0%*;TRPC4 spec=i;HEK293 MPD ctr 2-1=i;HEK293 MPD ctr-1=-196.0%*
O=C(CN1CCOc2ccccc21)N1CCN(c2cccc(Cl)c2)CC1	i	i	i	i	-5.48*	i	i	i	36.0%*	i	i
CCOc1cc2c(C#N)c(N3CCNCC3)nc(N)c2c(N)n1	i	i	i	12*	-5.88*	-193.5%*	i	-25.0%*	i	37.5%*	i
O=C(NN=C1CCCC1)c1[nH]c2ccc(Cl)cc2c1-c1ccccc1	i	i	i	i	i	·	·	·	·	·	·
CC(=O)Nc1ccc(S(=O)(=O)N2CCCN(S(=O)(=O)c3ccc(C)cc3)CC2)cc1	i	i	i	i	-7.44*	·	·	·	·	i	i	TRPC4 sel inh 2=i;TRPC4 spec=i;HEK293 MPD ctr 2-1=i;HEK293 MPD ctr-1=i
CC(=O)Nc1cccc(NS(=O)(=O)c2cccc3nsnc23)c1	i	i	i	i	i	·	·	·	·	·	·
